According to ChEMBL document CHEMBL4513216, “Probing the Open Global Health Chemical Diversity Library for Multistage-Active Starting Points for Next-Generation Antimalarials” (ACS Infect Dis, 2020):

Assay: Toxicity liver stage against HepG2, at 10uM
Format: cell-based
Set-up: test concentration 10 uM, cell line HepG2-A16-CD81EGFP
Details: human, HepG2-A16-CD81EGFP cells; read-out: INHIBITION
Outline: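 Uninfected HepG2-A16-CD81EGFP cells, 3 × 10^3 per well, 1536-well, plated on prespotted compound at 10 μM final, parasite-free screening media added to match infected plates; puromycin 10 μM positive, DMSO 0.5% negative; run in parallel with 48 h PbLuc assay at 37 °C, 5% CO2; viability by CellTiter-Glo luminescence, normalized to controls.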

| Structure (SMILES) | cytotoxicity at 10 µM [%] |
| --- | --- |
| CC(C)Oc1ccc(CNC(=O)CC(F)(F)F)cc1F | -1.08 |
| Cn1cc(CCNC(=O)C2(c3cccc(Cl)c3)CC2)cn1 | 0.33 |
| Cc1nc2ccccc2n1CCNCc1cccc(O)c1 | -3.89 |
| COc1ccccc1CNC(=O)N1CCCC(CO)C1 (configuration not stated) | 0.91 |
| Cc1cc(N(Cc2cccnc2)C2CC2)n2nc(C(F)(F)F)nc2n1 | -1.95 |
| CCNc1ncc(C(=O)NCCc2csc(-c3ncccn3)n2)cn1 | 19.9 |
| NC(=O)c1cc2c(nc1N)CCN(C(=O)C1CCCCC1)C2 | -21.8 |
| Cc1ccc(-c2nc(C3CCN(C(=O)c4ccn(C)n4)CC3)no2)cn1 | -2.81 |
| CC(C(=O)NCCCn1ccnc1)n1cc(Br)cn1 (configuration not stated) | -13.8 |
| CS(=O)(=O)N1CCC(Cc2cnc(Br)cn2)CC1 | 13.4 |
| CC(C)(C)n1ncc2c(=O)[nH]c(N3CC(O)C3)nc21 | -8.61 |
| O=C(Nc1cnccn1)[C@@H]1COC[C@H]2CN(C3CCC3)C[C@H]21 | 14.7 |
| CN(C)C1(CNc2ncc(Br)cn2)CCOCC1 | -8.66 |
| CCn1cc(NC(=O)C2CCN(Cc3ccccc3)CC2)cn1 | 2.41 |
| CC(C)c1cc(N2CCCC3(CCN(C)C3)C2)ncn1 (configuration not stated) | -7.36 |
| CCc1oc(C(=O)NC(C)Cc2cnccn2)cc1CN1CCCC1 (configuration not stated) | -5.28 |
| CCn1nccc1CNC(=O)C(C)n1cc2c(n1)c(C)nn2C (configuration not stated) | 5.32 |
| CCn1cc2c(n1)CN(Cc1nccs1)CC2COCC1CC1 (configuration not stated) | 6.07 |
| c1cn2c(n1)CO[C@@H](CNCc1ccc3c(c1)OCO3)C2 | 2 |
| N#CCSCCCN1CCN(C(=O)c2cccc(Cl)c2)CC1 | -161 |
| COCCNc1nc(-c2ccc(S(=O)(=O)N3CCCCCC3)cc2)cs1 | -32.7 |
| CC(C#N)(NC(=O)COc1ccccc1Br)C1CC1 (configuration not stated) | 7.45 |
| Cc1ccc(NC2CCN(C(=O)CCc3ccco3)CC2)nn1 | -2.97 |

| Structure (SMILES) | cytotoxicity at 10 µM [%] |
| --- | --- |
| Cn1cc(-c2nc3c(cc2C(=O)O)CCN(C(=O)C2CC2)CC3)cn1 | 17.9 |
| CC(C)N(Cc1ccccc1)Cc1csc(-c2ncccn2)n1 | 7.76 |
| Cc1nc(C2CCCN(C(=O)Cn3ccccc3=O)C2)sc1C (configuration not stated) | 1.5 |
| CC(NC(=O)CCc1ccsc1)c1ccc2c(c1)NC(=O)CO2 (configuration not stated) | -6.16 |
| O=C(c1ccc[nH]1)N1CCOCC2(C1)CN(c1ccccc1)C(=O)CO2 (configuration not stated) | -1.05 |
| CCCN1CCC(CNC(=O)C2(c3cc(C)cc(C)c3)CCC2)C1 (configuration not stated) | -0.185 |
| CCn1cc(NC(=O)NCC(c2ccsc2)N(C)C)cn1 (configuration not stated) | -8.01 |
| Cc1nnc(NCC2(c3ccc(Cl)cc3Cl)CCOCC2)c(C#N)c1C | 1.98 |
| CN1CCN(Cc2ccc(F)cc2)Cc2cccnc21 | -80.2 |
| O=C1N(CC2CCCCC2)CCCC1(O)CN1CCc2[nH]ncc2C1 (configuration not stated) | -5.84 |
| C=C(C)CN1CCC(NC(=O)Nc2ccc(F)c(C(=O)NC)c2)CC1 | 5.58 |
| Cc1cc(CN2CCCC(c3cc(C(F)(F)F)[nH]n3)C2)no1 (configuration not stated) | -0.674 |
| Cc1cc(CNS(C)(=O)=O)ccc1N(C)C | -11.5 |
| N#Cc1c(F)cccc1NCCCOCC1CCOCC1 | -1.25 |
| O=C(Cn1ccc2c(Cl)cccc21)N1CCC2(CC1)OCCO2 | 14.2 |
| CN(C)CCO[C@@H]1CC[C@H]2[C@H]1OCCN2C(=O)c1ccccc1F | 2.25 |
| Cc1noc(C)c1CCC(=O)N1CCN(Cc2cscn2)CC1 | -6.28 |
| Cc1ccc(N2CCC(CCN3CCCC3=O)CC2)nn1 | 6.35 |
| O=C(c1ccccc1)C1CCN(C(=O)CC2COCCN2)CC1 (configuration not stated) | -163 |
| O=C(CN1CCS(=O)(=O)CC1)NC1CCCc2ccccc21 (configuration not stated) | -0.82 |
| COc1ccc(NC(C)=O)cc1S(=O)(=O)Nc1ccon1 | 1.08 |
| COc1cc(N2CCc3ncnc(-c4ccncc4)c3CC2)ncn1 | 9.85 |
| c1ccc2nc(N3CCCC3c3nnc4n3CCCCC4)cnc2c1 (configuration not stated) | -1.63 |

| Structure (SMILES) | cytotoxicity at 10 µM [%] |
| --- | --- |
| CC(=O)N(Cc1ncc(C)o1)C1CCN(CCn2cccn2)C1 (configuration not stated) | 6.49 |
| COc1cccc(N2CCC(CNC(=O)NCc3ccco3)C2)c1 (configuration not stated) | -127 |
| CCN(CC(=O)N(C)C)S(=O)(=O)c1cnc2c(c1)c(C)nn2C | 2.59 |
| N#Cc1cccc(OCCN2CCNC(=O)C2c2cccs2)c1 (configuration not stated) | 6.76 |
| Cc1cccc(NC(=O)N2CCC3(CC(=O)N(c4ccsc4)C3)C2)c1 (configuration not stated) | 6.47 |
| CCc1nc(N2CCN(CCOC)CC2)c2cnn(C)c2n1 | 0.363 |
| OCC1(Cc2cccc(Cl)c2)CCCN(c2ncccn2)C1 (configuration not stated) | 0.668 |
| CCC(=O)N1CCC2(CC1)CC(CC(=O)N(C)C)c1ccc(F)cc12 (configuration not stated) | -101 |
| CC(=O)N1CCC(Cc2cnc(C(=O)N3CCCC3)cn2)C1 (configuration not stated) | -23.6 |
| Cc1c(Br)c(C(F)(F)F)nn1C(C)C(=O)O (configuration not stated) | 8.05 |
| CCCC(=O)N1CCN(CCN(C)C)c2nc(C)ccc2C1 | -73.9 |
| N#CCc1ccc(OCC(=O)NS(=O)(=O)c2ccc(Br)s2)cc1 | -5.46 |
| c1ccc(OCC2C[C@@H]3[C@@H](C2)OCCN3CC2CCOCC2)nc1 (some centres not stated) | 2.75 |
| COc1ccc(Cl)cc1NCC(=O)NCc1cccnc1OC | -10.3 |
| CNC(=O)NC(=O)CN1CCc2c(Br)ccc(F)c2C1 | -9.3 |
| CNC(=O)CN1CCN(C(=O)Nc2ccc(C)s2)CC1 | -13.3 |
| Cc1cc(NCCc2nnc(N)s2)nc(-c2cccnc2)n1 | -5.44 |
| CNC(=O)C(NC(=O)c1nccn2ccnc12)c1ccc(F)c(F)c1 (configuration not stated) | -12.6 |
| CC(=O)c1ccc(C(=O)N2C[C@H]3CC[C@@H](C2)N(Cc2ccccc2)C3)s1 | -13.3 |
| CN(Cc1cccnc1)Cc1cn2c(n1)CN(C1CCOC1)CC2 (configuration not stated) | 6.2 |
| CN1CCN(Cc2noc(CCc3nc(-c4ccccc4)no3)n2)CC1 | 6.41 |
| Clc1cccc(C(NCc2ncc[nH]2)c2ccccn2)c1 (configuration not stated) | 0.863 |
| CO[C@@H]1CCN(Cc2ccoc2)[C@@H]2CN(Cc3ccco3)C[C@@H]21 | 8.1 |

| Structure (SMILES) | cytotoxicity at 10 µM [%] |
| --- | --- |
| O=C(C1CCCCC1)N1CCO[C@@H]2CNC[C@@H]21 | 8.82 |
| Cc1nc2c(c(NCCc3nc(C)c(Cl)s3)n1)CCNCC2 | -9.28 |
| CCc1ccc(-c2cc(C(F)(F)F)nc(N3CCC(N)CC3)n2)cc1 | 91.5 |
| CC(=O)NC(c1cc(F)ccc1F)C1CC1 (configuration not stated) | -1.99 |
| CC1(C(=O)NC2CCCC2)CN(c2cnccn2)CCO1 (configuration not stated) | -33.9 |
| O=C(CC1CC1)NCc1cn2c(n1)CN(Cc1cccc(F)c1)CC2 | -85.8 |
| NC(=O)c1cc(C2CCCN(C(=O)CCc3ccncc3)C2)n[nH]1 (configuration not stated) | -8.99 |
| Cc1nn2c(-c3snnc3C)nnc2s1 | -4.19 |
| Cc1cnn(C2CN(CCOc3ccccc3C#N)C2)c1 | -8.88 |
| Cc1ccccc1C(C(=O)NCCS(C)(=O)=O)N(C)C (configuration not stated) | 11.2 |
| c1coc(COCc2ncn3c2CN(Cc2cccs2)CCC3)c1 | -76.2 |
| O=C1CC(c2ccccc2)C2(CCN(Cc3ccccn3)CC2)N1 (configuration not stated) | 3.91 |
| O=S(=O)(NC1CCC2(CC1)OCCO2)c1cccc(Br)c1 | -5.65 |
| CC(C)N1CCO[C@H]2CN(Cc3cc[nH]n3)C[C@H]21 | -108 |
| CCC(C)[C@H](NC(=O)c1cc(F)ccc1-n1cnnn1)C(=O)OC (some centres not stated) | 2.53 |
| CCc1ccccc1Nc1noc2c1CN(C(=O)CNC(C)=O)CC2 | -20.1 |
| CCCN(CC1CC1)C(=O)CN1CCCC1c1cnn(C)c1 (configuration not stated) | 2.45 |
| Cc1cc(C)cc(C(C)NC(=O)c2ccc(CS(C)(=O)=O)o2)c1 (configuration not stated) | 2.49 |
| CCn1cc(CN(C)S(=O)(=O)N2CCCC2c2ccco2)cn1 (configuration not stated) | 9.14 |
| CS(=O)(=O)NC1CCN(c2cccc(F)c2C#N)CC1 | -3.6 |
| CC(C)NC(=O)CNC(C)c1c(F)cccc1Cl (configuration not stated) | 7.22 |
| CCNC(=O)N1C[C@@H]2OCC(=O)N(C)[C@@H]2C1 | 7.65 |
| CCCn1ccnc1-c1cccc(NC(=O)[C@H]2CCC(=O)N2)c1 | -4.97 |

| Structure (SMILES) | cytotoxicity at 10 µM [%] |
| --- | --- |
| Cn1cc(C(=O)Nc2cc(F)ccc2OCC2CCCO2)ccc1=O (configuration not stated) | -7.09 |
| CN(Cc1noc(C2CC2)n1)C1CCN(CCc2cccs2)C1 (configuration not stated) | -5.98 |
| CCc1nc(C2CCCN(c3ncccn3)C2)no1 (configuration not stated) | -0.996 |
| CN1CCN(Cc2cscn2)CC(C(=O)N(C)C)C1 (configuration not stated) | -5.61 |
| Cc1cnn(CC2CCCN2C(=O)c2cc(C)nc3[nH]nc(C)c23)c1 (configuration not stated) | -12.4 |
| O=C(NCCCn1cccn1)N1CCCC1c1ccncc1 (configuration not stated) | 21.5 |
| c1cnc(N2CCOCC3(CCN(c4cnccn4)CC3)C2)nc1 | -103 |
| O=C(O)COc1ccc(Cl)cc1CN1CCC2(CCNCC2)CC1 | 6.45 |
| Fc1ccccc1CN1CCCN(c2ccc3cc[nH]c3n2)CC1 | -15.2 |
| Cn1cc(-c2csc(N3CCCCCC3)n2)cn1 | 4.22 |
| CCCc1n[nH]c(=O)n1[C@@H](CC)c1ccccc1 | -5.22 |
| COc1ccc(NC(=O)N2CCCCCC2c2ccncc2)cn1 (configuration not stated) | 5.55 |
| O=C(CC1Cn2ncnc2NC1=O)Nc1ccc(F)c(F)c1 (configuration not stated) | 2.02 |
| Cc1csc(C2(NCc3nc(-c4ccco4)oc3C)CCCC2)n1 | 7.2 |
| O=C(c1cc(Cl)c[nH]1)N1CCN(CCc2ccccn2)CC1 | 19.2 |
| CN(C)C[C@H]1C[C@@H]2CN(Cc3ccco3)C[C@@H]2O1 | -1.66 |
| CN1C[C@@H](O)[C@]2(CCN(C(=O)OCc3ccccc3)C2)S1(=O)=O | -0.53 |
| COc1cc(NC(=O)N(C)CC2CC2)ncn1 | 7.09 |
| N#CCCN(C(=O)CCc1cccnc1)c1ccc2c(c1)OCCO2 | -5.34 |
| Cc1cc(C(=O)N2CCC3(CC2)C(=O)N(C)CCN3CC(C)C)c(C)o1 | -112 |
